Results from ChEMBL document CHEMBL4431346, “2-Oxoamide inhibitors of cytosolic group IVA phospholipase A2 with reduced lipophilicity” (Bioorg Med Chem, 2016).

Assays:
[1] = target: T1, Cytosolic phospholipase A2 (Homo sapiens) (UniProt P47712); assay: Inhibition of human group 4A cPLA2 using PAPC/[14C]-labeled PAPC as substrate at 0.091 mole fraction after 30 mins by mixed micelle-based assay relative to control
T1 sequence (whole entry): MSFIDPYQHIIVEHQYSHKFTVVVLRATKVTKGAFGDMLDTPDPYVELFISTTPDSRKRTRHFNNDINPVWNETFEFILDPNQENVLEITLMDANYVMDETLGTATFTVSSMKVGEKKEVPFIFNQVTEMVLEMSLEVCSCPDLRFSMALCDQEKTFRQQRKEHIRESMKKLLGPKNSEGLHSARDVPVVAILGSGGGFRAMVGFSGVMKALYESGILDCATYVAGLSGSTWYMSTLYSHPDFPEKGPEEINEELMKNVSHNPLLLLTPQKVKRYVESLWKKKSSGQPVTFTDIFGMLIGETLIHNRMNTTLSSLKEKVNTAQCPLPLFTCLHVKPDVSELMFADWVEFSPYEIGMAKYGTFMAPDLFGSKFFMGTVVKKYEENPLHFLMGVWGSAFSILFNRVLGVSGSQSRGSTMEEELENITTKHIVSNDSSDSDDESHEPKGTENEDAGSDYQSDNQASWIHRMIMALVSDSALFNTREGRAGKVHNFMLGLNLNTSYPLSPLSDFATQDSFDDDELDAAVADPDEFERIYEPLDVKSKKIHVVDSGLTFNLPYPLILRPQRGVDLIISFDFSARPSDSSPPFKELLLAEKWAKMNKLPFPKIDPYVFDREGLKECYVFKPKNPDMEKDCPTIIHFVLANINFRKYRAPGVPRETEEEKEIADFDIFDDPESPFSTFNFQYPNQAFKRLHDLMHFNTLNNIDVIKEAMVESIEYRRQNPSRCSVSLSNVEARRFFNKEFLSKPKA
Procedure, shortened: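 Screened at 0.091 mole fraction inhibitor against human GIVA cPLA2. Micelles: 400 μM Triton X-100, 97 μM PAPC, 1.8 μM 14C-PAPC, 3 μM PIP2 in 100 mM HEPES pH 7.5 with 90 μM CaCl2, 2 mM DTT and 0.1 mg/ml BSA. Average percent inhibition is reported; 25% or less is designated N.D.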

[2] = target: T2, 85/88 kDa calcium-independent phospholipase A2 (Homo sapiens) (UniProt O60733); assay: Inhibition of human group 6A iPLA2 using PAPC/[14C]-labeled PAPC as substrate at 0.091 mole fraction after 30 mins by mixed micelle-based assay relative to control
T2 sequence (whole entry): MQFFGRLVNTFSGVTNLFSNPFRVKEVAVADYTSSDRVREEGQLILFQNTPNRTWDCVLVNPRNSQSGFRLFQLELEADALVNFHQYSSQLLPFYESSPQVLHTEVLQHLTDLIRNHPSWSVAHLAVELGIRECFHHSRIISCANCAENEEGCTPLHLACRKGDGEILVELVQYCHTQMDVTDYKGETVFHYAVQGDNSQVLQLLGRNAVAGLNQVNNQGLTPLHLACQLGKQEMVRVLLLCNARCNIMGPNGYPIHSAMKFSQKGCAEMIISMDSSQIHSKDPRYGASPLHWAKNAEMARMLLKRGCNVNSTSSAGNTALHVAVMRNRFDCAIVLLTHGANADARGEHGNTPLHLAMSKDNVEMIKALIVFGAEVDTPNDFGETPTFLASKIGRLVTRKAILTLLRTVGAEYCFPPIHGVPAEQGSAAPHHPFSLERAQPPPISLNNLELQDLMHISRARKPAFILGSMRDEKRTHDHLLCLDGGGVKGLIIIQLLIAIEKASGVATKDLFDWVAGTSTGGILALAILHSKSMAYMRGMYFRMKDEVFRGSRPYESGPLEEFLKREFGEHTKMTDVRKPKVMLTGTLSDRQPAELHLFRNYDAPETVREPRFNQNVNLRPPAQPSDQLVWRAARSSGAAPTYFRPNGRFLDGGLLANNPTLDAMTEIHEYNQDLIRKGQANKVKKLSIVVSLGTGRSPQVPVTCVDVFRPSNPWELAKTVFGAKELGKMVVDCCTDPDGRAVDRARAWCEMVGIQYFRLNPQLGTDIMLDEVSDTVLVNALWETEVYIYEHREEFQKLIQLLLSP
Procedure, shortened: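 Human GVIA iPLA2 was single-point screened at 0.091 inhibitor mole fraction. Micelles: 400 μM Triton X-100, 98.3 μM PAPC, 1.7 μM 14C-PAPC in 100 mM HEPES pH 7.5, 2 mM ATP, 4 mM DTT. Average percent inhibition is given; 25% or less is treated as no inhibition (N.D.).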

[3] = species: Homo sapiens; assay: Inhibition of human group 5 sPLA2 using PAPC/[14C]-labeled PAPC as substrate at 0.091 mole fraction after 30 mins by mixed micelle-based assay relative to control
Procedure, shortened: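 Human GV sPLA2 was tested at 0.091 mole fraction inhibitor in mixed micelles of 400 μM Triton X-100, 98.3 μM PAPC and 1.7 μM 14C-labeled PAPC. Average percent inhibition is reported; 25% or less is designated N.D.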

[4] = target: T1, Cytosolic phospholipase A2 (Homo sapiens); assay: Inhibition of human group 4A cPLA2 using PAPC as substrate preincubated for 5 mins with substrate followed by enzyme addition for 30 mins by mixed micelle-based assay
Procedure, shortened: (§1)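 Human GIVA cPLA2 in mixed micelles: 400 μM Triton X-100, 97 μM PAPC, 1.8 μM 14C-labeled PAPC and 3 μM PIP2. Buffer was 100 mM HEPES pH 7.5 with 90 μM CaCl2, 2 mM DTT and 0.1 mg/ml BSA. XI(50) is the inhibitor mole fraction in the total substrate interface giving 50% inhibition. It was measured only for compounds exceeding 85% inhibition at the 0.091 screen.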

[5] = target: T2, 85/88 kDa calcium-independent phospholipase A2 (Homo sapiens); assay: Inhibition of human group 6A iPLA2 using PAPC as substrate preincubated for 5 mins with substrate followed by enzyme addition for 30 mins by mixed micelle-based assay
Procedure, shortened: (§2)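 For human GVIA iPLA2, micelles held 400 μM Triton X-100, 98.3 μM PAPC and 1.7 μM 14C-PAPC. Buffer was 100 mM HEPES pH 7.5 with 2 mM ATP and 4 mM DTT. XI(50) is the inhibitor mole fraction in the total substrate interface causing 50% inhibition. It was determined for compounds exceeding 85% inhibition at 0.091 mole fraction.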

[6] = target: T1, Cytosolic phospholipase A2 (Homo sapiens); assay: Inhibition of human group 4A cPLA2 using PAPC/[14C]-labeled PAPC as substrate after 30 mins by mixed micelle-based assay; procedure, shortened: as §1
[7] = target: T2, 85/88 kDa calcium-independent phospholipase A2 (Homo sapiens); assay: Inhibition of human group 6A iPLA2 using PAPC/[14C]-labeled PAPC as substrate after 30 mins by mixed micelle-based assay; procedure, shortened: as §2
[8] = target: T1, Cytosolic phospholipase A2 (Homo sapiens); assay: Inhibition of human group 4A cPLA2 using [14C]-labeled PAPC as substrate after 30 mins by mixed micelle assay based liquid scintillation counting; procedure, shortened: as §1

SMILES	inhibition [1]	inhibition [2]	inhibition [3]	XI50 (mole fraction) [4]	XI50 (mole fraction) [5]	XI50 (mole fraction) [6]	XI50 (mole fraction) [7]	XI50 (mole fraction) [8]
CCCCCCOc1ccc(OCCCC(=O)C(=O)NCCCC(=O)O)cc1	63.6%	81.1%	< 25%	–	–	–	–	–
CCCCCCCCCCCCCCC(=O)C(=O)NCCCC(=O)OCC	–	–	–	0.022	0.027	–	–	–
CCCCCCCCc1ccc(OCCCC(=O)C(=O)NCCCC(=O)O)cc1	> 85%	< 25%	< 25%	–	–	0.023	–	–
CCOC(=O)CCCNC(=O)C(=O)CCCCCCCCCCCC(=O)O	< 25%	< 25%	< 25%	–	–	–	–	–
CCOC(=O)CCCNC(=O)C(=O)CCCCCCCCCCNS(=O)(=O)c1ccc(C)cc1	59.3%	< 25%	< 25%	–	–	–	–	–
Cc1ccc(S(=O)(=O)NCCCCCCCCCCC(=O)C(=O)NCCCC(=O)O)cc1	< 25%	< 25%	< 25%	–	–	–	–	–
CCCCCCOc1ccc(OCCCC(=O)C(=O)NCCCCC(=O)O)cc1	88%	82.5%	< 25%	–	–	0.013	–	–
CCCCCCCCCCCCCCC(=O)C(=O)NCCCC(=O)O	–	< 25%	–	0.024	–	–	–	–
CCCCCCCCc1ccc(OCCCC(=O)C(=O)NCCCC(=O)OCC)cc1	49.3%	94.7%	40.6%	–	–	–	0.014	–
CCCCCCOc1ccc(CCCCC(=O)C(=O)NCCCC(=O)OCC)cc1	> 85%	95.1%	33.8%	–	–	0.02	0.013	–
CCCCC/C=C\C/C=C\C/C=C\C/C=C\CCCC(=O)C(F)(F)F	–	–	–	–	–	–	–	0.036
CCCCCCOc1ccc(CCCCC(=O)C(=O)NCCCC(=O)O)cc1	> 85%	< 25%	< 25%	–	–	0.016	–	–
